Data from ChEMBL document CHEMBL3745663, “Identification of a novel class of quinoline-oxadiazole hybrids as anti-tuberculosis agents” (Bioorg Med Chem Lett, 2016).
In brackets after ≈: the same amount, converted by molar mass. Structures can show the parent of a compound that is named as a salt.

Columns and labels:
[1] = Cytotoxicity against human HepG2 cells after 48 hrs by SRB assay; format: cell-based
[2] = system: Mycobacterium tuberculosis; test: Antibacterial activity against Mycobacterium tuberculosis H37Rv after 7 days by resazurin microplate assay; format: functional; conditions: 168 h
[3] = Selectivity index, ratio of CC50 for human HepG2 cells to MIC for Mycobacterium tuberculosis H37Rv; format: toxicity, cell-based; conditions: read-out: Selectivity Index
In short: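 Index equals HepG2 CC50 (SRB assay, 10 to 80 µg/mL) divided by the REMA MIC against M. tuberculosis H37Rv (50 to 0.1 µg/mL).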

[4] = system: Mycobacterium tuberculosis; test: Antibacterial activity against Mycobacterium tuberculosis; format: functional
[5] = Metabolic stability in rat liver microsomes assessed as compound remaining at 10 uM after 60 mins by HPLC analysis; format: ADME; conditions: read-out: Stability
In short: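 Compound was incubated with rat liver microsomes and its disappearance followed over 60 minutes. Diazepam was the internal standard. The drug-to-internal-standard ratio was calculated at each time point to gauge how much compound remained.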

COc1ccc(Cc2nc(/C=C/c3cc4ccccc4nc3OC)no2)cc1
CC50 at 48 h [1]: > 215 µM
MIC [2]: 0.4 µM (≈ 0.149 µg/mL)
selectivity ratio [3]: > 535

COc1nc2ccccc2cc1/C=C/c1noc(-c2ccccc2)n1
CC50 at 48 h [1]: > 240 µM
MIC [2]: 12.3 µM (≈ 4.05 µg/mL)
selectivity ratio [3]: > 19.5

COc1ccc(-c2nc(/C=C/c3cc4ccccc4nc3OC)no2)cc1
CC50 at 48 h [1]: > 220 µM
MIC [2]: > 140 µM
selectivity ratio [3]: > 1.57

NNC(=O)c1ccncc1 [ISONIAZID]
MIC [2]: 0.73 µM (≈ 0.1 µg/mL)

COc1nc2ccccc2cc1/C=C/c1noc(-c2cccc(Cl)c2)n1
CC50 at 48 h [1]: > 220 µM
MIC [2]: > 110 µM
selectivity ratio [3]: > 2

COc1nc2ccccc2cc1/C=C/c1noc(C)n1
CC50 at 48 h [1]: > 300 µM
MIC [2]: 1.05 µM (≈ 0.281 µg/mL)
selectivity ratio [3]: > 285

COc1nc2ccccc2cc1/C=C/c1noc(COc2ccccc2)n1
CC50 at 48 h [1]: > 220 µM
MIC [2]: 0.67 µM (≈ 0.241 µg/mL)
selectivity ratio [3]: > 330

COc1nc2ccccc2cc1/C=C/c1noc(-c2ccc(Br)cc2)n1
CC50 at 48 h [1]: > 195 µM
MIC [2]: 9.19 µM (≈ 3.75 µg/mL)
selectivity ratio [3]: > 21.2

COc1nc2ccccc2cc1/C=C/c1noc(/C=C/c2ccccc2)n1
CC50 at 48 h [1]: > 225 µM
MIC [2]: 6.33 µM (≈ 2.25 µg/mL)
selectivity ratio [3]: > 35.5

COc1nc2ccc(Br)cc2cc1[C@@H](c1ccccc1)[C@@](O)(CCN(C)C)c1cccc2ccccc12 [BEDAQUILINE]
MIC [4]: 0.1 µM (≈ 0.0556 µg/mL)

COc1ccccc1-c1nc(/C=C/c2cc3ccccc3nc2OC)no1
CC50 at 48 h [1]: > 220 µM
MIC [2]: 6.96 µM (≈ 2.5 µg/mL)
selectivity ratio [3]: > 31.6

COc1nc2ccccc2cc1/C=C/c1noc(-c2cccnc2)n1
CC50 at 48 h [1]: > 240 µM
MIC [2]: > 150 µM
selectivity ratio [3]: > 1.6

COc1nc2ccccc2cc1/C=C/c1noc(-c2ccco2)n1
CC50 at 48 h [1]: > 250 µM
MIC [2]: 27.4 µM (≈ 8.75 µg/mL)
selectivity ratio [3]: > 9.12

COc1nc2ccccc2cc1/C=C/c1noc(-c2cccc(C)c2)n1
CC50 at 48 h [1]: > 230 µM
MIC [2]: 110 µM (≈ 37.8 µg/mL)
selectivity ratio [3]: > 2.09

COc1nc2ccccc2cc1/C=C/c1noc(-c2ccc(C)cc2)n1
CC50 at 48 h [1]: > 230 µM
MIC [2]: 40 µM (≈ 13.7 µg/mL)
selectivity ratio [3]: > 5.75

COc1nc2ccccc2cc1/C=C/c1noc(-c2ccc(F)cc2)n1
CC50 at 48 h [1]: > 230 µM
MIC [2]: 5.61 µM (≈ 1.95 µg/mL)
selectivity ratio [3]: > 41

COCc1nc(/C=C/c2cc3ccccc3nc2OC)no1
CC50 at 48 h [1]: > 270 µM
MIC [2]: 0.44 µM (≈ 0.131 µg/mL)
selectivity ratio [3]: > 610
remaining at 1 h, 10 µM [5]: 99%

COc1nc2ccccc2cc1/C=C/c1noc(-c2ccccc2Br)n1
CC50 at 48 h [1]: > 195 µM
MIC [2]: 16.8 µM (≈ 6.86 µg/mL)
selectivity ratio [3]: > 11.6

COc1nc2ccccc2cc1/C=C/c1noc(-c2ccccc2C)n1
CC50 at 48 h [1]: > 230 µM
MIC [2]: 72.8 µM (≈ 25 µg/mL)
selectivity ratio [3]: > 3.16

COc1nc2ccccc2cc1/C=C/c1noc(Cc2ccccc2)n1
CC50 at 48 h [1]: > 230 µM
MIC [2]: 0.44 µM (≈ 0.151 µg/mL)
selectivity ratio [3]: > 520

COc1cccc2c1C(=O)c1c(O)c3c(c(O)c1C2=O)C[C@@](O)(C(=O)CO)C[C@@H]3O[C@H]1C[C@H](N)[C@H](O)[C@H](C)O1 [DOXORUBICIN HYDROCHLORIDE]
CC50 at 48 h [1]: 127 µM

COc1cccc(-c2nc(/C=C/c3cc4ccccc4nc3OC)no2)c1
CC50 at 48 h [1]: > 220 µM
MIC [2]: 105 µM (≈ 37.7 µg/mL)
selectivity ratio [3]: > 2.1
